Assay results published in article PMC4167792 (Analytical biochemistry, 2013).
Where “and” joins values, the source holds several entries; their conditions need not be identical. Equal entries are not always repeated.

Tests used:
SIRT6 = assay: Histone deacetylation assay by mass spectrometry on SIRT6-coated magnetic beads; type: biochemical, chicken; conditions: 10 μM of each compound, H3K9Ac peptide, 0.2 mM NAD+, 4 h at 37°C
Method in brief: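 SIRT6 was coupled by its C-terminus to amine-terminated magnetic beads (1 μm). Beads were incubated in 50 μL of 50 mM Tris-HCl pH 8.0, 150 mM NaCl, 1 mM DTT with 5 μg of H3K9Ac peptide (residues 1–21). p-Aminohippuric acid was added as internal standard. The supernatant, taken after magnetic separation, was run on C18 LC-ESI-MS, positive-ion SIM at m/z 922.4 (acetylated) and 908.4 (deacetylated).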

SIRT6 protein = SIRT6 protein (Gallus gallus, UniProt A0A8V1A309); assay: Frontal affinity chromatography on the SIRT6-OT column; type: binding, chicken; conditions: for Kd: SIRT6-OT column, ammonium acetate 10 mM pH 7.4:methanol 90:10, 0.2 mM NAD+, non-linear regression
[1] = test system: quercetin binding site of SIRT6; assay: Frontal displacement chromatography of quercetin on the SIRT6-OT column; parameters: species or system chicken; conditions: 10 μM polyphenol in mobile phase in the presence of 5 μM quercetin
Method in brief: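 Full-length chicken SIRT6, expressed in E. coli as a GST fusion, thrombin-cleaved and purified by size exclusion. Coupled inside an open tubular capillary (30 cm × 100 μm i.d.) with EDC/Sulfo-NHS in 100 mM MES pH 5.5, 18 h at 4°C. Frontal runs at room temperature, 0.05 mL min^-1, in 10 mM ammonium acetate pH 7.4:methanol (90:10) with 0.2 mM NAD⁺. ESI-MS detection; retention-volume shift recorded.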

SMILES	% inhibition of deacetylation relative to control (SIRT6) [%]	Kd (SIRT6 protein)	displacement of quercetin (change in retention) [1] [min]	fold decrease in affinity for the SIRT6 protein (SIRT6 protein; naringenin vs apigenin (saturation of the C ring double bond)) [fold]	breakthrough volume (SIRT6 protein; 2 μM quercetin on SIRT6-OT column) [mL]	midpoint of the breakthrough curve (SIRT6 protein; 2 μM quercetin on SIRT6-OT column, 0.05 mL/min) [min]
O=c1cc(-c2ccc(O)cc2)oc2cc(O)cc(O)c12 [Apigenin]	39.0 ± 5.9	1.9 µM and 1.92 µM	–	–	–	–
O=c1c(O)c(-c2ccc(O)cc2)oc2cc(O)cc(O)c12 [Kaempferol]	48.6 ± 6.0	3.88 ± 0.57 µM	–	–	–	–
O=c1cc(-c2ccc(O)c(O)c2)oc2cc(O)cc(O)c12 [Luteolin]	53.7 ± 17.7	1.78 ± 0.64 µM	38.1	–	–	–
O=C1C[C@@H](c2ccc(O)cc2)Oc2cc(O)cc(O)c21 [Naringenin]	31.0 ± 5.3	6.6 µM and 6.62 µM	–	3	–	–
O=c1c(O)c(-c2ccc(O)c(O)c2)oc2cc(O)cc(O)c12 [Quercetin]	46.6 ± 2.3	4.09 ± 2.26 µM	–	–	5.25	105
O=c1cc(-c2ccc(O)cc2)oc2c([C@@H]3O[C@H](CO)[C@@H](O)[C@H](O)[C@H]3O)c(O)cc(O)c12 [Vitexin]	24.9 ± 0.9	15.3 µM	16.5	–	–	–
O=c1c(-c2ccc(O)cc2)coc2cc(O)cc(O)c12 [genistein, Genistein]	–	–	2.5	–	–	–
